# In the library only some 1.8% were active in any assay of this set; here they are far more common.
# TDP2 absorb: blocks human TDP2 phosphodiesterase activity; AID 720702; 0.34% of 370,000 active; inhibition, % at 12.8 µM; recombinant TDP2, T5PNP hydrolysis, p-nitrophenol absorbance 415 nm; O95551;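 active means inhibition above the mean of all tested compounds plus 3 SD, set per campaign, cut at about 25% in these data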;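 further: 0% = DMSO with enzyme and 100% = buffer with substrate but no TDP2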
# Target sequence (O95551 whole entry, looked up): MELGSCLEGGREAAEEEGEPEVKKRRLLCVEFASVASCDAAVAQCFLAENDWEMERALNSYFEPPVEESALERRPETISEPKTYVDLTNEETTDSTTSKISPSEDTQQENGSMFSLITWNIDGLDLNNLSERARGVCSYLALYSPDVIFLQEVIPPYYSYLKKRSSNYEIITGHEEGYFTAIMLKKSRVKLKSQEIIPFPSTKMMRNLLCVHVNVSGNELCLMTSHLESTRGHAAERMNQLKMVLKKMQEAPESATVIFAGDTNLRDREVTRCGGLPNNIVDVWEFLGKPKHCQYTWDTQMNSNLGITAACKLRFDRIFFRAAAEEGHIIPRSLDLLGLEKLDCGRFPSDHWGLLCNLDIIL
#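 Read-out basis: percent inhibition. System: recombinant human TDP2. Buffer or medium: Mg2+-containing Tris-HCl buffer, pH 7.5. Repeats: single replicate. Timing: reaction 2 h, 37 °C. Benchmarks: high control without enzyme, low control DMSO plus TDP2. Probe or stimulus: 5 mM T5PNP. Doses: 12.8 µM only. Measured by: epi absorbance of p-nitrophenol freed from T5PNP by hydrolysis.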
# LEDGF integ inh: blocks HIV-1 LEDGF/p75-dependent DNA integration. inhibition, % at 3.7 µM. TR-FRET IN-LEDGF/p75 DNA integration, Eu/Cy5. 0.64% of 370,000 active. AID 743269;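 active means inhibition above the screen-wide mean plus 3 SD, cut at about 13% in these data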;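 further: signal is the Cy5 over europium emission ratio at 671 and 618 nm; 0% = plate median of compound wells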
# UHRF1 binding: blocks human UHRF1 binding to methylated DNA; 0.75% of 370,000 active; AID 687016; UHRF1 binding to methylated oligo, TR-FRET; inhibition, % at 4.4 µM; in the data active means inhibition above about 21%;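 further: UHRF1 SRA domain binding a hemimethylated CpG hairpin DNA probe; 0% = median of test compound wells and 100% = reference inhibitor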
# MBD2 DNA inh: inhibitors of human MBD2 binding to methylated oligonucleotide | AID 686964 | inhibition, % at 4.4 µM | 0.31% of 370,000 active | Q9UBB5 | TR-FRET; in the data active means inhibition above about 13%
# core dimer inh: HCV core protein dimerization inhibition; inhibition, % at 5 µM; AID 1899; 0.33% of 300,000 active; TR-FRET GST/Flag-core106 dimerization, 1536-well;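 active means inhibition above the mean of all tested compounds plus 3 SD, set per screening campaign, cut at about 45% in these data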
#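 Test system: GST/Flag-tagged HCV core106 proteins; Medium: KF-containing HEPES buffer, pH 7.45, DTT, CHAPS, BSA; Times: compound-protein-antibody incubation 4 h at 22.5 °C; Detection: TR-FRET 671 and 617 nm emission; Benchmarks: wells lacking GST-core106 and wells with excess unlabelled core106.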
# Active calls of the source: *; x = no result given.
SMILES,TDP2 absorb,LEDGF integ inh,UHRF1 binding,MBD2 DNA inh,core dimer inh
Cc1ccc(NC(=O)COCC(=O)Nc2ccc(C)cc2)cc1,-2.7,6.5,-3.0,0.5,2.0
Cc1ccc(S(=O)(=O)N2CCCCC2)cc1C(=O)OCC(=O)NC(=O)NC12CC3CC(CC(C3)C1)C2,-3.8,0.8,45.1*,-4.6,1.9
COc1ccc(CCn2c(C)cc(C(=O)COC(=O)c3ccc(NC(=O)CC#N)cc3)c2C)cc1,x,x,x,x,49.6*
CC(C)CN1C(=O)C[C@]2(C(=O)N(C)c3ccc(NS(=O)(=O)C4CCCCC4)cc32)C1c1ccccc1 (some centres not stated),-11.8,0.6,0.2,-0.2,x
Cc1ccc(N2NC(=O)/C(=C/c3ccc(-c4ccc(Cl)c(C(=O)O)c4)o3)C2=O)cc1C,-5.1,-2.1,4.1,-1.5,-43.5
OCCN(CC#CC(O)(c1ccccc1)c1cccc(F)c1)CCO (configuration not stated),1.1,-4.6,25.9*,9.1,1.9
COC(=O)c1ccccc1NC(=O)CN1C(=O)C2CCCN2c2ncc(Cl)cc21 (configuration not stated),x,x,x,x,49.9*
CC[C@@H](CCCc1ccc(F)cc1)CN(Cc1ccc(OC)cc1)S(=O)(=O)c1ccc(C)cc1,7.0,-1.8,1.8,4.6,x
C#CCCCN([C@H](C(=O)OC)C(C)C)S(=O)(=O)c1ccc(F)cc1Br,-11.5,2.5,0.3,-8.2,x
O=C(NCc1cccnc1)c1ccc(COc2cccc3ccccc23)o1,-5.2,1.0,2.3,3.4,61.3*
CCCC(=O)OC12CCCN(C1)/C(=C/c1cccc(N(C)C)c1)C2 (configuration not stated),1.8,-1.1,-0.4,-0.4,x
CCOC(=O)C1=C(C)N(C)C(=O)NC1c1c(C)nn(-c2ccc(C)cc2)c1Cl (configuration not stated),7.5,0.4,23.4*,3.8,7.2
COC(=O)c1c(C)[nH]c(C(=O)COC(=O)Cn2cc(C(F)(F)F)ccc2=O)c1C,15.0,-5.0,82.2*,-1.1,x
C[C@@H]1CN([C@@H](C)CO)S(=O)(=O)c2ccc(C#CC3CCCCC3)cc2O[C@@H]1CN(C)Cc1cccnc1,-11.6,1.8,23.7*,10.6,x
COC(=O)c1ccc(N2NC(=O)/C(=C/c3ccc(-c4ccc(Cl)c(C(=O)O)c4)o3)C2=O)cc1,-3.5,10.7,39.4*,9.0,x
O=C(NC1CCCCN(Cc2cccc(F)c2)C1=O)c1cccc(C(F)(F)F)c1 (configuration not stated),-1.1,3.1,1.9,4.7,x
O=C(c1ccccc1)N1CC[C@H]2[C@H](CCCN2Cc2ccccc2)C1,0.5,5.9,0.0,-0.9,x
O=c1c2ccccc2c(C=Nc2ccc(S(=O)(=O)N3CCCCC3)cc2)c(O)n1-c1ccc(Cl)cn1,-7.1,3.9,1.1,5.3,60.1*
Cc1ccc2c(c1)C1C=CCC1C(C(=O)O)N2 (configuration not stated),x,x,x,x,94.3*
CN(Cc1ccccc1Cl)C(=O)CN1C(=O)C2(OCCCO2)c2ccccc21,9.8,0.1,-1.1,1.6,x
O=C(NC1CCCC1)C(c1cccnc1)N(Cc1ccccc1F)C(=O)c1csnn1 (configuration not stated),7.0,0.1,-2.2,1.5,-4.5
O=S(=O)(CC1NCc2ccccc21)NCCc1ccccc1 (configuration not stated),0.2,2.3,-9.1,-3.7,x
CC(O)(CC(=O)CC(=O)c1ccccc1)c1ccccc1 (configuration not stated),-6.0,2.0,43.3*,-0.1,x
CCC[C@H]1[C@@H](OC(=O)NC(CC)CC)CC[C@@]23CCCN2C(=O)CCC[C@@H]13,2.2,-0.5,78.3*,4.3,x
COC(=O)[C@H]1C[C@@]2(O)CN(S(=O)(=O)c3ccc(C)cc3)C[C@@]2(OC(=O)NCc2ccccc2)C[C@H]1C(=O)OC,3.4,4.0,0.6,-4.2,x
SMILES,TDP2 absorb,LEDGF integ inh,UHRF1 binding,MBD2 DNA inh,core dimer inh
CCn1c(SCC(=O)NC(=O)NCc2ccco2)nc2sc(C)c(C)c2c1=O,3.2,6.6,15.1,1.1,51.2*
CCC(CC)C(=O)Nc1c2c(nn1-c1ccc(OC)cc1)CS(=O)C2 (configuration not stated),-21.8,-0.1,38.8*,-2.9,-3.0
CN1CCN(C(=O)OC2CC3CC2[C@H]2CCCCN2C3=O)CC1 (some centres not stated),6.8,0.8,21.1*,2.4,x
Cc1ccc(-c2cc(C(=O)Nc3ccccc3C)c3ccccc3n2)o1,2.0,1.1,2.4,-0.7,64.1*
Cc1ccc2nc(-c3ccc(F)cc3)c(Cc3ccccc3C(F)(F)F)n2c1,5.0,0.5,21.8*,8.4,x
COc1ccccc1C(=O)NCc1n[nH]c(=S)n1Cc1ccccc1,9.2,-3.1,44.4*,7.6,8.6
C#CCN1C(C(=O)OC)CN(CCCCCC)CCS1(=O)=O (configuration not stated),7.9,3.6,-4.5,-6.2,x
C[C@@H]1CCCCO[C@H](CN(C)C(=O)C2CCCCC2)[C@@H](C)CN([C@H](C)CO)C(=O)c2cc(N(C)C)ccc2O1,-3.1,-2.9,50.0*,0.9,x
CC(=O)Oc1ccc(C(=O)[C@H]2[C@H]3C(=O)N(c4ccc(C)cc4)C(=O)[C@H]3[C@@H]3C=CC=NN32)cc1,3.9,1.1,-0.2,0.6,44.8
c1ccc(CNC2CCC23CCC(c2ccccc2)CC3)cc1 (configuration not stated),-6.6,3.1,80.7*,3.0,x
O=C(/C=C/c1ccco1)NC(=S)Nc1cccc(-c2nc3ccccc3o2)c1,7.8,1.0,-2.1,1.9,56.0*
CC1(C)Cc2c(C#N)c(N3CCN(C(=O)c4ccccc4Cl)CC3)nc(-c3ccco3)c2CS1,-1.5,2.9,1.7,-2.2,81.3*
O=C(CCS(=O)(=O)Cc1ccccc1)Nc1nc2c(s1)CCCC2,-1.0,33.0*,1.3,0.7,-10.0
COC(=O)[C@]12C[C@H](CC(=O)NCc3ccc(C)o3)C(=O)N(CCc3ccc(OC)c(OC)c3)C1=C[C@H](C1CCCC1)O[C@@H]2C,-1.1,-3.4,-0.2,-0.8,x
COC(=O)C[C@@H]1CC[C@@H]2[C@H](COc3ccc(NC(=O)Nc4c(C)noc4C)cc3C(=O)N2C)O1,8.4,-2.3,0.9,2.7,x
O=C(Nc1nc2c(Br)cccc2s1)c1ccc2c(c1)OCCO2,-2.0,-3.5,-0.3,-1.5,x
COC(=O)[C@]12C[C@H](CC(=O)NCc3ccc(OC)c(OC)c3)C(=O)N(Cc3cccc4ccccc34)C1=C[C@H](COCc1ccccc1)O[C@@H]2C,4.7,-4.0,0.0,3.4,x
CCC[C@@H](/C=C/C(=O)OC(C)(C)C)Sc1ccc(C(C)(C)C)cc1,2.8,-0.3,3.3,-2.7,x
CC(C)C[C@H]1COc2ccc(Cl)cc2S(=O)(=O)N1Cc1cn(Cc2ccc(C(F)(F)F)cc2)nn1,-13.8,-4.2,-2.0,0.1,x
Nc1cccc2[nH]c(C(F)(F)F)nc12,32.1*,7.8,2.3,-0.8,-5.8
C[C@H]1COc2cc(Br)ccc2S(=O)(=O)N1Cc1cn(Cc2ccc(C(F)(F)F)cc2)nn1,3.7,-1.6,-3.1,1.7,x
N#CCC(=O)Nc1ccc(C(=O)Nc2cccc(S(=O)(=O)N3CCCC3)c2)cc1,1.7,0.9,68.9*,2.2,x
COc1ccc(/C=C2\N=C(c3ccc(C)cc3)OC2=O)cc1,-1.2,-3.9,0.4,-1.7,5.6
CN1CCC(CO)(Cc2ccccc2)CC1,8.0,1.3,22.0*,0.8,-1.9
